Published values gathered from unrelated publications.
Protocols differ between the studies behind these lines.
Target: NT-3 growth factor receptor (NTRK3, Homo sapiens, UniProt Q16288)

| SMILES | observed | action | technique | concentration | quantity | result |
| --- | --- | --- | --- | --- | --- | --- |
| CN(C)C(=O)Cn1cc(-c2nc([C@@](C)(c3ccc(-c4cnc(N)nc4)cc3)C3CC3)no2)cn1 | cell-free assay |  | competition with immobilised ligand | 1 µM | remaining binding | 92% |
| O=C(Nc1cnn(-c2csc(C(=O)NC3COC3)c2)c1)Nc1ccccc1Cl | enzyme activity | inhibitor |  | 5 µM | remaining activity | 64.3% |
| Nc1ncnc2occ(-c3ccc(NC(=O)Nc4cc(C(F)(F)F)ccc4F)cc3)c12 | cell-free assay |  |  | 20 µM | remaining signal | 0.25% |
| O=C1Nc2ccc(Cl)cc2C1=Cc1cc(Cl)c(O)c(Cl)c1 | cell-free assay |  |  | 0.5 µM | remaining signal | 44.8% |
| COCCOc1nc(-c2ccc(Cl)nc2)nc2c1CN(C(=O)c1ncn3ccccc13)CC2 | cell-free assay |  | competition with immobilised ligand | 0.1 µM | remaining binding | 100% |
| CC(C)(C)c1nc(-c2cccc(NS(=O)(=O)c3c(F)cccc3F)c2F)c(-c2ccnc(N)n2)s1 | enzyme activity | inhibitor | radiometric | 1 µM | remaining activity | 93% |
| CS(=O)(=O)NCC[C@H](NC(=O)c1cncc2c1cnn2-c1ccc(F)cc1)c1ccnc(S(C)(=O)=O)c1 | cell-free assay |  | competition with immobilised ligand | 1 µM | remaining binding | 100% |
| CN1CCN(c2ccc(C(=O)Nc3n[nH]c4ccc(Cc5cc(F)cc(F)c5)cc34)c(NC3CCOCC3)c2)CC1 | enzyme activity | inhibitor | FRET | 1 µM | inhibition | 99.8% |
| Cc1ccc(NC(=O)c2ccc(C)c(C(F)(F)F)c2)cc1C#Cc1nn(C2CCC(O)CC2)c2ncnc(N)c12 (centres unmarked) | cell-free assay |  |  | 10 µM | remaining signal | 17% |
| O=C(Nc1cccc(F)c1)Nc1cccc(C(=O)Nc2ccc3[nH]ncc3c2)c1 | enzyme activity | inhibitor | FRET | 1 µM | inhibition | 17% |
| COc1cc2c(Nc3ccc(Br)cc3F)ncnc2cc1OCC1CCN(C)CC1 | cell-free assay |  |  | 0.5 µM | remaining signal | 72.2% |
| O=C(Nc1cnn2ccc(N3CCC[C@@H]3c3cc(F)ccc3F)nc12)N1CC[C@H](O)C1 | enzyme activity | inhibitor | FRET | 1 µM | inhibition | 100% |
| Cc1c[nH]c2nccc(Oc3c(F)cc(Nc4cc(Cl)nc(N)n4)cc3F)c12 | cell-free assay |  | competition with immobilised ligand | 0.1 µM | remaining binding | 86% |
| O=C(Nc1ccc2[nH]ncc2c1)c1cccc(NC(=S)Nc2ccc(F)cc2F)c1 | enzyme activity | inhibitor | FRET | 1 µM | inhibition | 12.5% |
| NS(=O)(=O)c1cc(NC(=O)Cc2ccccc2)ccc1Oc1cccc(Cl)c1 | cell-free assay |  | competition with immobilised ligand | 1 µM | remaining binding | 87% |
| Cc1ccc(Nc2nccc(N(C)c3ccc4c(C)n(C)nc4c3)n2)cc1S(N)(=O)=O | cell-free assay |  |  | 0.5 µM | remaining signal | 87.8% |
| O=C(Nc1cccc(C(=O)Nc2ccc3[nH]ncc3c2)c1)Nc1cccc(C(F)(F)F)c1 | enzyme activity | inhibitor | FRET | 1 µM | inhibition | 26.6% |
